The nature of series [1]: Resistance index, Ratio of EC50 for drug-resistant HIV1 with RT Y181C mutation in MT4 cells to EC50 for HIV1 NL43 in MT4 cells.
The target of series [2] is Human immunodeficiency virus type 1 reverse transcriptase (Human immunodeficiency virus 1, UniProt Q72547, V106A). Kind of series: Inhibition of HIV1 reverse transcriptase V106A mutant.
Series [3] is described as follows: Selectivity index, ratio of CC50 for MT4 cells to EC50 for HIV1 NL43 infected MT4 cells. The series is classed as functional.
Series [4] concerns Human immunodeficiency virus 1. Nature of the series: Antiviral activity against HIV1 with reverse transcriptase Y181C mutation in MT4 cells assessed as inhibition of viral induced cytopathic effect by MTT method. The series is classed as functional, organism-based. The note with it: Human immunodeficiency virus 1, MT4. Summed up: (§1)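 MT-4 cells infected with the HIV-1 NNRTI-resistant mutant strain. Viable cells scored at day 5 post-infection by the MTT tetrazolium colorimetric method. […] Values are means ± SD from at least two experiments.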

Series [5] addresses Human immunodeficiency virus type 1 reverse transcriptase (Human immunodeficiency virus 1, UniProt Q72547, L100I). Kind of series: Inhibition of HIV1 reverse transcriptase L100I mutant.
Series [6] has as its system Human immunodeficiency virus 1. Kind of series: Antiviral activity against HIV1 with reverse transcriptase K103N mutation in MT4 cells assessed as inhibition of viral induced cytopathic effect by MTT method. It is filed as functional, organism-based. The conditions noted are these: Human immunodeficiency virus 1, MT4. Summed up: as §1
Series [7] relates to Human immunodeficiency virus 1. Nature of the series: Antiviral activity against HIV1 with reverse transcriptase Y188L mutation in MT4 cells assessed as inhibition of viral induced cytopathic effect by MTT method. The series is classed as functional, organism-based. The note with it: Human immunodeficiency virus 1, MT4. Summed up:
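MT-4 cells infected with the HIV-1 NNRTI-resistant mutant strain. Viable cells scored at day 5 post-infection by the MTT tetrazolium colorimetric method. Values are means ± SD from at least two experiments.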
On the technique in general: Cytopathic effects are the visible damage that an infection or toxin causes in cultured cells.

For series [8], the target named is Human immunodeficiency virus type 1 reverse transcriptase (Human immunodeficiency virus 1, UniProt Q72547). Kind of series: Inhibition of wild type HIV1 3B reverse transcriptase.
Series [9] can be described thus: Resistance index, Ratio of EC50 for drug-resistant HIV1 with RT IRLL98 mutation in MT4 cells to EC50 for HIV1 NL43 in MT4 cells.
Series [10] can be described thus: Inhibition of HIV1 reverse transcriptase Y1811 mutant. The arrangement: species or system Human immunodeficiency virus 1. Summed up: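 Recombinant HIV-1 RT Y181I mutant, purified to >95%, 10 min preincubation with inhibitor. Radioactive nucleotide incorporation into poly(rA)/oligo(dT) 10:1 was followed at varied nucleotide substrate levels, sampling every 2 min for initial velocities. Inhibitor spanned 0.2–5 Ki. Ki came from Lineweaver-Burk and Dixon plots. Means ± SD of at least three experiments.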

Series [11] in a line: Cytotoxicity against MT4 cells after 4 days by MTT method. It is filed as cell-based. The note with it: human. Summed up: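 Mock-infected (noninfected) MT-4 cells, run in parallel with the antiviral test. Viable cells read by the MTT tetrazolium colorimetric method. […] Means ± SD from at least two experiments. The top concentration was limited where compounds precipitated in the culture medium.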
A general note: Formazan colour is commonly taken as a measure of viable cells.

Series [12] relates to Human immunodeficiency virus 1. Nature of the series: Antiviral activity against HIV1 NL43 in MT4 cells assessed as inhibition of viral induced cytopathic effect after 5 days by MTT method. The conditions noted are these: Human immunodeficiency virus 1, NL43, MT4, 120 h.
Series [13] concerns the target Human immunodeficiency virus type 1 reverse transcriptase (Human immunodeficiency virus 1, UniProt Q72547, Y188L). Kind of series: Inhibition of HIV1 reverse transcriptase Y188L mutant.
Series [14] is described as follows: Resistance index, Ratio of EC50 for drug-resistant HIV1 with RT Y188L mutation in MT4 cells to EC50 for HIV1 NL43 in MT4 cells.
The test system of series [15] is Human immunodeficiency virus 1. Nature of the series: Antiviral activity against HIV1 with reverse transcriptase IRLL98 mutation in MT4 cells assessed as inhibition of viral induced cytopathic effect by MTT method. It is filed as functional, organism-based. The note with it: Human immunodeficiency virus 1, MT4.
Series [16] concerns the target Human immunodeficiency virus type 1 reverse transcriptase (Human immunodeficiency virus 1, UniProt Q72547, K103N). Nature of the series: Inhibition of HIV1 reverse transcriptase K103N mutant.
Series [17] addresses Human immunodeficiency virus type 1 reverse transcriptase (Human immunodeficiency virus 1, UniProt Q72547, V179D). Nature of the series: Inhibition of HIV1 reverse transcriptase V179D mutant.
The nature of series [18]: Resistance index, Ratio of EC50 for drug-resistant HIV1 with RT K103N mutation in MT4 cells to EC50 for HIV1 NL43 in MT4 cells.

A word on the Ki: it is the equilibrium dissociation constant of an inhibitor or competing ligand from its target. In general, EC50 refers to the concentration at which the effect is half-maximal. Usually CC50 stands for the concentration that lowers cell viability or growth by half.

Regarding `Cc1c(C(C)c2c(F)cccc2F)nc(N2CCCCC2)[nH]c1=O` (centres undefined), the “Ratio EC50” value in series [1] worked out at 10; in [9] it was 9; in [14], 56; in series [18], 74. The Ki was 20 nM in series [2]; 2000 nM in series [5]; 70 nM in [8]; > 20000 nM in series [10]; 3500 nM in series [13]; 600 nM in [16]. In addition, the Ki in [17] was 10 nM. For the same compound, the “Ratio CC50/EC50” value in series [3] is recorded as >10714. Besides, the EC50 worked out at 70 nM in series [4]; 520 nM in [6]; 390 nM in series [7]; 7 nM in series [12]; 60 nM in [15]. For the same compound, in series [11], the CC50 at 96 h was > 75000 nM.

In the case of `CCC(c1nc(N(C)C)[nH]c(=O)c1C)c1c(F)cccc1F` (centres undefined), the “Ratio EC50” value worked out at 41 in series [1], 169 in [9], 69 in series [14] and 261 in series [18]. The Ki was > 40000 nM in [2]; > 20000 nM in series [5]; 1000 nM in [8]; > 20000 nM in [10]; > 20000 nM in [13]; > 20000 nM in [16]. In addition, the Ki in series [17] is > 40000 nM. Besides, the “Ratio CC50/EC50” value in series [3] is >11571. Besides, the EC50 in series [4] amounted to 290 nM; in series [6], 1830 nM; in series [7] it was 480 nM; in series [12], 7 nM; in [15], 1180 nM. For the same compound, the CC50 at 96 h in series [11] was > 81000 nM.

For `Cc1c(C(C)c2c(F)cccc2F)nc(N2CCOCC2)[nH]c1=O` (centres undefined), the “Ratio EC50” value in series [1] turned out to be 45; in series [9] it was 25; in [14], 280; in [18], 195. The Ki in [2] is 500 nM; in [5], 10000 nM; in series [8], 3 nM; in series [10] it was > 20000 nM; in series [13], 5500 nM; in [16] it was 3300 nM. Besides, in series [17], the Ki is > 20000 nM. Also, the “Ratio CC50/EC50” value in [3] is given as >37000. In addition, the EC50 in series [4] was found to be 90 nM; in series [6], 390 nM; in series [7], 560 nM; in [12], 2 nM; in series [15] it was 50 nM. Besides, the CC50 at 96 h in series [11] is > 74000 nM.

As for `CCCN(C)c1nc(Cc2c(F)cccc2F)c(C)c(=O)[nH]1`, the “Ratio EC50” value in [1] was found to be 19; in [9] it was 27; in series [14], 800; in series [18], 375. Also, the Ki in series [2] was 8 nM; in series [5] it was 18000 nM; in series [8], 100 nM; in series [10], > 20000 nM; in series [13] it was > 20000 nM; in series [16], > 20000 nM. Besides, the Ki in series [17] is 200 nM. The “Ratio CC50/EC50” value in [3] is on record as >40500. For the same compound, the EC50 in series [4] came to 39 nM; in [6], 750 nM; in series [7] it was 1600 nM; in series [12] it was 2 nM; in series [15], 55 nM. The CC50 at 96 h in series [11] is > 81000 nM.

As to `O=c1cc(Cc2c(F)cccc2F)nc(N2CCCCC2)[nH]1`, the entries for the “Ratio EC50” value in series [1], in series [9] and in [14] were 55, 169 and 615, respectively. The Ki in series [2] was 200 nM; in series [5], 10000 nM; in series [8], 2500 nM; in [10], > 20000 nM; in [13], > 20000 nM; in series [16], > 20000 nM. In series [17], this compound displayed a Ki of 5000 nM. In addition, the “Ratio CC50/EC50” value in [3] is reported as >6308. The EC50 in series [4] is 710 nM; in series [6] it was > 10000 nM; in series [7], 8000 nM; in [12], 13 nM; in series [15] it was 2200 nM. Further, the CC50 at 96 h in series [11] was > 82000 nM.

These data come from ChEMBL document CHEMBL1137561 (J Med Chem, 2007).
